Screens as filed in PubChem.
E-sel inducer: E-selectin induction on HUVECs; P16581; HUVEC E-selectin immunofluorescence imaging; normalized: neutral wells 0, TNF-alpha wells 100; activation, % at 7.58 µM; 0.37% of 260,000 active;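 active means mean E-selectin-positive cell signal at least 10% of the positive control, reached in at least 60% of replicates, without over 20% cell loss; inconclusive means no rule given, readout overlaps actives, possibly toxicity-flagged; inactive means the rest, including those meeting only one limit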
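Test system – human umbilical vein endothelial cells (HUVEC), E-selectin induction · Input – 3,000 HUVEC seeded per well · Buffer or medium – EGM-2, gelatin · Compound dosing – single-point compound dose · Detection – immunofluorescence imaging · Measure – percent E-selectin-positive cells · Controls – TNF-alpha high, DMSO low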
ERAP1 inh: inhibitors of human ERAP1 aminopeptidase; inhibition, % at 10.7 µM; Q9NZ08; recombinant ERAP1, Leu-AMC fluorescence, 60 min; AID 652197; 0.15% of 340,000 active;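 active means mean replicate inhibition of at least 30%, or all replicates individually reaching that 30% level; inactive means mean below 30% and not every replicate reaching it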;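 further: 0% = neutral control wells and 100% = L-leucinethiol positive control wells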
SIRT5 inh: inhibitors of human sirtuin-5 desuccinylase | Q9NXA8 | Purified SirT5, succinyl-peptide AMC, trypsin-coupled fluorescence | inhibition, % at 15 µM | 1.1% of 330,000 active | AID 652115; in the data active means inhibition above about 15%; inconclusive means no clear call, values can overlap the other calls
Target sequence (Q9NXA8 whole entry, looked up): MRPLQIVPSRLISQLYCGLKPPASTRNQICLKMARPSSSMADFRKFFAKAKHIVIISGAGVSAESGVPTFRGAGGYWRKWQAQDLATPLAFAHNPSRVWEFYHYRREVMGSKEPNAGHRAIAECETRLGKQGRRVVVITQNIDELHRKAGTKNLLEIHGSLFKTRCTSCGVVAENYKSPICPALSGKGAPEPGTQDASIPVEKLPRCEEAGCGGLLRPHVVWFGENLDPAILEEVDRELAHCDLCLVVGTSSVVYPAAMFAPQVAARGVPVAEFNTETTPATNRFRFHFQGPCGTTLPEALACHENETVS
PglD DTNB: inhibitors of Campylobacter jejuni PglD acetyltransferase; purified PglD enzyme, DTNB colorimetric CoA detection; inhibition, % at 12.5 µM; 0.098% of 360,000 active; AID 602405; in the data active means inhibition above about 16%, passing the limit was not always enough; inconclusive means no clear call, values can overlap the other calls
DENV2 CPE: DENV2-induced cell death inhibition. DENV2-infected cells, cytopathic effect rescue, plate reader. CPE inhibition, % at 9.99 µM. 1.7% of 350,000 active; in the data active means CPE inhibition above about 20%, passing the limit was not always enough; inconclusive means no clear call, values can overlap the other calls; tested in BHK-21 cells;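 further: 0% = median of neutral control wells and 100% = median of positive control wells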
An asterisk follows results filed as active; ? = inconclusive; . = no result given. Only some compounds are listed: those with a hit (about 2.5% of all), similar ones and a draw of the others.

SMILES	E-sel inducer	ERAP1 inh	SIRT5 inh	PglD DTNB	DENV2 CPE
C[C@H](CO)N1C[C@H](C)[C@@H](CN(C)CC2CCCCC2)Oc2c(NC(=O)CCCCCC(=O)Nc3ccccc3N)cccc2C1=O	-2.3	-1.3	19.0*	.	8.2
CC(C)C#Cc1ccc([C@@H]2[C@H](CO)N3C(=O)CN(C(=O)C4CCCCC4)C[C@@H]23)cc1	-0.1	-1.3	23.9*	.	6.5
CC1CCN(S(=O)(=O)N2CCC(C(=O)N3CCC(N(C)CC4CCCO4)CC3)CC2)CC1 (stereo unspecified)	.	0.1	17.6*	2.1	?
COc1ccccc1S(=O)(=O)N[C@H]1CC[C@H](CC(=O)NCc2cccc(F)c2)O[C@H]1CO	-0.5	2.1	1.2	10.5	-0.4
O=C(CCCCCn1c(=O)[nH]c2ccccc2c1=O)NC1CCCC1	0.0	12.9	-2.3	.	2.5
O=C1NC(=O)c2cc(Br)cc3cccc1c23	203.6*	0.8	5.0	.	1.6
COc1cc(CC(=O)Nc2ccc(S(=O)(=O)Nc3ncccn3)cc2)cc(OC)c1OC	.	.	.	1.7	.
COc1ccc(S(=O)(=O)N(C)C[C@@H]2OCCCC[C@@H](C)Oc3ccc(NS(=O)(=O)c4ccc(F)cc4)cc3C(=O)N([C@@H](C)CO)C[C@H]2C)cc1	-0.2	1.6	20.8*	0.3	-3.2
CCCC[C@@H](O)C1=C(C)Cn2c(=O)n(-c3ccccc3)c(=O)n2[C@H]1CO	.	-2.1	-1.9	.	-7.5
COc1ccc(/C=C2/SC(=O)N(NS(=O)(=O)c3ccccc3)C2=S)cc1OC	.	5.6	6.3	1.6	-4.7
COc1cccc(CN2CCC(C(=O)N3CCN(Cc4ccc5c(c4)OCO5)CC3)CC2)c1	-0.3	-8.9	17.0*	-0.6	5.0
C/C=C/c1ccc([C@H]2[C@@H](CO)N(CC3CCCC3)C23CN(C(=O)CC2CC2)C3)cc1	-0.3	1.2	-0.9	.	-3.7
C[C@H]1CN([C@@H](C)CO)C(=O)c2cc(NS(=O)(=O)c3ccc(F)cc3)ccc2O[C@H]1CN(C)S(=O)(=O)c1ccc(Cl)cc1	-0.6	1.0	-3.1	0.1	26.3*
CCN(CC(=O)Nc1ccc(NC(C)=O)cc1)C(=O)Cc1ccccc1F	.	1.0	-1.1	-0.2	-8.7
CCOC(=O)C(=C1Nc2ccccc2N1)n1c(-c2ccco2)nc2ccccc21	0.6	.	2.0	.	-21.6
C[C@@H]1CN([C@@H](C)CO)C(=O)c2c(c3ccccc3n2C)-c2ccccc2CO[C@H]1CN(C)S(=O)(=O)c1ccc([N+](=O)[O-])cc1	0.0	3.1	-9.2	.	?
CC1OC2(C)OC(=N)C1(C#N)C(C#N)(C#N)C2c1ccccc1 (stereo unspecified)	.	7.6	-9.4	0.0	?
O=C(N/N=C/c1ccccn1)c1cc(-c2ccc(Br)s2)[nH]n1	0.3	-0.6	18.3*	4.7	-2.6
Cc1ccc(S(=O)(=O)N(C)C[C@H]2OCCCC[C@H](C)Oc3ccc(NC(=O)Nc4ccc(C(F)(F)F)cc4)cc3C(=O)N([C@H](C)CO)C[C@@H]2C)cc1	.	1.9	4.1	1.7	55.3*
COc1ccc(C(=O)N/C(=C\c2cn(S(=O)(=O)N(C)C)c3ccccc23)C(=O)N2CCN(C)CC2)cc1	.	5.0	-1.5	1.1	1.7
C[C@H](CO)N1C[C@H](C)[C@H](CN(C)Cc2ccccc2F)Oc2ncc(C3=CCCC3)cc2C1=O	-0.7	0.6	0.2	0.0	3.0
c1ccc(CCc2nc(-c3ccc(-n4cccc4)cc3)no2)cc1	0.0	6.1	18.3*	0.2	-3.7
CC(O)CC(C(=O)NNc1ccccc1)C(=O)NNc1ccccc1 (stereo unspecified)	.	12.3	-1.5	.	.
CCC1=C2CC[C@H]3C(=O)N(C)C(=O)[C@H]3[C@H]2[C@@]2(Cc3ccccc3)C(=NCCOC)OC(=O)N2C1=O	-0.1	8.8	-0.3	0.9	40.3*
CCOc1ccccc1NC(=O)COC(=O)C1CC(=O)N(c2c(C)cccc2C)C1 (stereo unspecified)	.	-2.5	19.1*	-11.3	10.9
SMILES	E-sel inducer	ERAP1 inh	SIRT5 inh	PglD DTNB	DENV2 CPE
C[C@@H]1CN([C@H](C)CO)C(=O)Cc2cc(NS(=O)(=O)c3ccc(F)cc3)ccc2O[C@H]1CN(C)Cc1ccc(C(F)(F)F)cc1	0.0	-2.9	22.9*	2.3	-11.7
CCC(=O)Nc1ccc2c(c1)OC[C@H](C)N(Cc1cccnc1)C[C@@H](C)[C@@H](OC)CN(C)C2=O	-0.1	-3.7	-4.0	-0.9	-8.2
O=C(c1cccnc1)N1CC[C@@H]2[C@H](CO)Nc3ccc(C4=CCCCC4)cc3[C@@H]21	0.9	2.5	-7.7	.	-5.0
C[C@H](C(O)c1ccccc1)N(C)C(=O)CN (stereo partly specified)	-0.1	-0.9	-3.8	1.5	-6.6
CC1(C)CC(NC(=O)C2CCC(=O)N(C3CC3)C2)CC(C)(C)C1 (stereo unspecified)	1.6	1.4	36.1*	-3.9	0.8
CC(C)NC(=O)Nc1cccc2c1O[C@@H](CN(C)Cc1ccc(C(F)(F)F)cc1)[C@H](C)CN([C@H](C)CO)C2=O	28.9*	2.1	4.6	9.5	3.1
CC[C@@]1(C(=O)OC)N[C@H](CN(C)S(=O)(=O)c2ccc(-c3ccccc3)cc2)[C@@H]2C(=O)N(C)C(=O)[C@@H]21	-0.3	-8.7	-0.5	9.4	?
C[C@@H]1CN([C@H](C)CO)C(=O)c2cc(NS(C)(=O)=O)ccc2O[C@@H](C)CCCCO[C@H]1CN(C)S(=O)(=O)c1ccc(F)cc1	0.0	0.9	2.7	-1.2	26.6*
CCOc1cccc(=O)c2c(C)n(-c3ccc(C(=O)O)cc3)c(C)c12	-2.5	2.2	29.0*	-1.5	.
O=C(Nc1cc(F)ccc1F)N[C@@H]1CC[C@H](CCNC(=O)c2cnccn2)O[C@H]1CO	-0.2	-1.1	3.6	1.0	32.5*
CC(C)(C)N1C(=O)c2ccc(C(=O)O)cc2C1=O	.	.	.	-4.5	.
CCN(CC)c1ccc(N=Cc2ccc([N+](=O)[O-])o2)cc1	-0.3	1.6	15.4*	.	-8.8
C/C=C/c1ccc([C@H]2[C@H](CO)N(C(=O)c3cnccn3)C23CN(C(=O)C2CC2)C3)cc1	0.0	0.1	-14.1	.	33.4*
O=C(C[C@@H]1C[C@H]2c3cc(NC(=O)NC4CCCC4)ccc3O[C@H]2[C@@H](CO)O1)NCc1ccccc1	0.0	-1.8	-2.7	-1.8	-3.6
COc1cccc(S(=O)(=O)Nc2ccc3c(c2)C(=O)N(C)C[C@@H](OC)[C@@H](C)CN[C@H](C)CO3)c1	0.1	-0.2	-2.9	-0.3	22.4*
